Source: ChEMBL document CHEMBL4385599, “Neutral sphingomyelinase 2 inhibitors based on the 4-(1H-imidazol-2-yl)-2,6-dialkoxyphenol scaffold” (Eur J Med Chem, 2019)

Tests used:
[1] = Metabolic stability in mouse liver microsomes assessed as parent compound remaining at 5 uM in presence of NADPH regenerating system measured after 1 hr by LC/MS/MS method; format: ADME, Microsome
[2] = Selectivity index, ratio of IC50 for horseradish peroxidase to IC50 for Inhibition of human recombinant nSMase expressed in HEK293 cells; format: cell-based
[3] = target: T1, Sphingomyelin phosphodiesterase 3 (Homo sapiens, UniProt Q9NY59); test: Inhibition of human recombinant nSMase expressed in HEK293 cells using sphingomyelin as substrate by alkaline phosphatase, choline oxidase and horseradish peroxidase dependent H2O2 detection based fluorescence coupled assay
T1 sequence (Q9NY59 whole entry): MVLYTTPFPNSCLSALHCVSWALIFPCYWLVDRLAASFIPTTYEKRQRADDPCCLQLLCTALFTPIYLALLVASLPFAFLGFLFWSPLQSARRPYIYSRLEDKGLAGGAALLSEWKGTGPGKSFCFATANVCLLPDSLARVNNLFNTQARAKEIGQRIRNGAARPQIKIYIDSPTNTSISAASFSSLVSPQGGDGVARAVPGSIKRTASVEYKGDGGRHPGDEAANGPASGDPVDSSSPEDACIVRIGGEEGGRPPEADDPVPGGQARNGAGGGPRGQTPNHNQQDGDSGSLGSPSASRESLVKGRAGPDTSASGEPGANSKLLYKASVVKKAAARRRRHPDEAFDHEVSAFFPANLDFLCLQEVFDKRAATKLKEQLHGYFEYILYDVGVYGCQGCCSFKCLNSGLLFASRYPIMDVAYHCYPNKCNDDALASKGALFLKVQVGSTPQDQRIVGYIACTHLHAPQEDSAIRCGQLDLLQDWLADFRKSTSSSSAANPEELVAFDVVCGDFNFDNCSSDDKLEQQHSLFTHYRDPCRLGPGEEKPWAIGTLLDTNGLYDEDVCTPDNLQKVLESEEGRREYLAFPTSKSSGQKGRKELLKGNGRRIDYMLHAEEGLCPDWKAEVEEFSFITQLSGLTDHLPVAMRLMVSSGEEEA
Outline: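 Fluorescence-based coupled assay with human recombinant nSMase2, alkaline phosphatase and choline oxidase; IC50 values are mean ± SD of at least three experiments.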

[4] = Ratio of drug level in brain to plasma in CD-1 mouse at 10 mg/kg, po measured after 2 hrs by UPLC and LC-MS/MS analysis; format: ADME, organism-based
Outline: (§1)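 Male CD-1 mice (25–30 g), single oral gavage 10 mg/kg in 5% DMSO, 5% polysorbate 80, 90% saline; 3 mice per time point, sacrificed at 0.5 and 2 h. Cardiac blood into heparin, plasma by centrifugation; brains flash frozen. Acetonitrile extraction with losartan internal standard; quantified by UPLC–LC-MS/MS against calibration curves in naïve plasma/brain matrix.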

[5] = Ratio of drug level of test compound to drug level of DPTIP in CD-1 mouse plasma at 10 mg/kg, po measured after 2 hrs by UPLC and LC-MS/MS analysis; format: ADME, organism-based; conditions: in vivo; outline: as §1
[6] = species: Homo sapiens; test: Selectivity index, ratio of IC50 for alkaline phosphatase (unknown origin) to IC50 for Inhibition of human recombinant nSMase expressed in HEK293 cells; format: cell-based
[7] = Metabolic stability in human liver microsomes assessed as parent compound remaining at 5 uM in presence of NADPH regenerating system measured after 1 hr by LC/MS/MS method; format: ADME, Microsome
[8] = Ratio of drug level of test compound to drug level of DPTIP in CD-1 mouse plasma at 10 mg/kg, po measured after 0.5 hrs by UPLC and LC-MS/MS analysis; format: ADME, organism-based; conditions: in vivo; outline: as §1
[9] = Metabolic stability in mouse liver microsomes assessed as parent compound remaining in presence of UDPGA at 5 uM measured after 1 hr by LC/MS/MS method; format: ADME, Microsome
Outline: (§2)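 Glucuronidation: compound in 50 mM Tris-HCl pH 7.5 with microsomes 0.5 mg/mL, 8 mM MgCl2, 25 μg/mL alamethicin, preincubated at 37 °C; started with UDPGA 2 mM final, triplicate; 60 min; quenched with cold acetonitrile plus internal standard; parent remaining by LC/MS/MS; cofactor-free controls.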

[10] = Ratio of drug level of test compound to drug level of DPTIP in CD-1 mouse brain at 10 mg/kg, po measured after 2 hrs by UPLC and LC-MS/MS analysis; format: ADME, organism-based; conditions: in vivo; outline: as §1
[11] = Drug metabolism in CD-1 mouse assessed as (2S,3S,4S,5R,6S)-6-(4-(4,5-diisopropyl-1H-imidazol-2-yl)-2,6-dimethoxyphenoxy)-3,4,5-trihydroxytetrahydro-2H-pyran-2-carboxylic acid at 10 mg/kg, po measured after 2 hrs by UPLC and LC-MS/MS analysis; format: ADME, organism-based; conditions: in vivo
[12] = Metabolic stability in human liver microsomes assessed as parent compound remaining in presence of UDPGA at 5 uM measured after 1 hr by LC/MS/MS method; format: ADME, Microsome; outline: as §2
[13] = species: Homo sapiens; test: Selectivity index, ratio of IC50 for choline oxidase (unknown origin) to IC50 for Inhibition of human recombinant nSMase expressed in HEK293 cells; format: cell-based

COc1cc(-c2nc(C(C)C)c(C(C)C)[nH]2)cc(OC)c1O
Stability [1]: 82%
Ratio IC50 [2]: > 5
IC50 [3]: 90 nM
BPR [4]: 9%
Ratio [5]: 6
Ratio IC50 [6]: > 5
Stability [7]: > 95%
Ratio [8]: 3
Stability [9]: 14%
Ratio [10]: 3
Drug metabolism [11]: Metabolite_Detected
Stability [12]: 32%
Ratio IC50 [13]: > 5
